Compound activity from PubChem BioAssay.
SUMO1-SIM PPI: SUMO1-SIM interaction modulation; SUMO1 binding to a labelled peptide, TR-FRET, 1 h; AID 602429; P63165; 360,000 compounds, 0.33% hits; inhibition, % at 20 µM; in the data active means inhibition above about 37%
Target sequence (P63165 whole entry, looked up): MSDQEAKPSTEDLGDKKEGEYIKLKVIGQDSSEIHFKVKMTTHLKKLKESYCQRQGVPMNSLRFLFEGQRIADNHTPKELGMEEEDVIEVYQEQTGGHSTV
LMPTP block: LMPTP (human) inhibition; P24666; recombinant LMPTP-A, OMFP fluorogenic substrate, fluorescence intensity; inhibition, % at 20 µM; 360,000 compounds, 0.22% hits; AID 651560;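 active means compounds that cut the enzyme signal by at least half of the control window in the single-dose screen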
Target sequence (P24666 whole entry, looked up): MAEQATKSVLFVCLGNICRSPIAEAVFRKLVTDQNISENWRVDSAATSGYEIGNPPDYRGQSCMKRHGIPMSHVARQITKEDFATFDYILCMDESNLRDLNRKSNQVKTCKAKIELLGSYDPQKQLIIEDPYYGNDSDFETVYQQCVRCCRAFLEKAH
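material = LMPTP-A | quantity = 0.625 nM enzyme | reagent = OMFP substrate, 400 µM final | buffer or medium = Bis-Tris pH 6.0, DTT, detergent | detection = endpoint fluorescence intensity from OMFP dephosphorylation | dosing = single 20 µM dose | read-out basis = % inhibition relative to no-enzyme and uninhibited control wells | control set = no-enzyme and uninhibited controls | timing = 50 min at room temperature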
DNMT1 inh: blocks human DNA methyltransferase DNMT1 | P26358 | DNMT1 molecular beacon, Hinp1I cleavage, fluorescence | inhibition (reported as % activation of signal), % at 10 µM | 360,000 compounds, 0.83% hits; in the data active means inhibition above about 50%
STEP block: STEP (human) phosphatase inhibition; AID 588621; P54829; recombinant STEP, OMFP fluorogenic substrate, fluorescence; 360,000 compounds, 0.25% hits; inhibition, % at 20 µM;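 active means inhibition at 20 µM, scaled per plate between control wells, above about 37%, limit read from the data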
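Material: STEP (striatal-enriched tyrosine phosphatase) enzyme, cell-free | Medium: 50 mM Bis-Tris pH 6.0 with 2.5 mM DTT and 0.005% Tween 20 | Read-out: Percent inhibition scaled to no-enzyme and uninhibited-enzyme controls, plate-pattern corrected | Signal: Fluorescence read at 480 nm ex / 540 nm em | Times: 20 min reaction, room temperature, in the dark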
Scp-1 inhibitor: Scp-1 (human) phosphatase inhibition; Recombinant Scp1, phosphopeptide, malachite green phosphate absorbance; inhibition, % at 20 µM; 340,000 compounds, 0.88% hits; AID 493091;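 active means inhibition above about 50% at 20 µM, limit read from the data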
Target sequence (Q9GZU7 76-261 limits assumed): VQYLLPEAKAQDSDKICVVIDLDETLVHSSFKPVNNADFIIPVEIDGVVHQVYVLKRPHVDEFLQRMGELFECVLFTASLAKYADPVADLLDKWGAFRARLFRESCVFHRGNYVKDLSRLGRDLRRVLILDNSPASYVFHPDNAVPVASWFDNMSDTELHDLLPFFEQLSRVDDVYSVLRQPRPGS
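Test system: SCP-1 catalytic domain; Buffer or medium: Acidic Tris acetate buffer with magnesium and detergent; Also added: Phosphorylated 17-residue peptide substrate; Compound: single 20 µM dose, 1% DMSO; Schedule: enzyme reaction 45 min at room temperature, colour 5 min, stabilisation 30 min; Signal: Phosphate-binding colour reagent, absorbance read at 630 nm.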
GRK2 inh: blocks RNA aptamer binding to human GRK2. AID 488847. 330,000 compounds, 0.59% hits. P25098. inhibition of aptamer binding, % at 10 µM. bead flow cytometry, FAM-aptamer displacement from GRK2;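 active means inhibition of aptamer binding above 40%, roughly 3 SD of noise, on plates passing a quality check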;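 further: median bead fluorescence of bound FAM aptamer so fluorescent compounds give negative values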
Scp-1 conf: confirmation of human Scp-1 phosphatase inhibitors | shares compounds with Scp-1 inhibitor | recombinant SCP-1 catalytic domain, phosphate release, malachite green absorbance | inhibition, % at 20 µM | 2,500 compounds, 61% hits | AID 540281
Scp-1 MG ctr: counter-screen for Scp-1 inhibitors: colorimetric interference | shares compounds with Scp-1 inhibitor | Colorimetric interference counterscreen, malachite green absorbance 630 nm | apparent inhibition (interference), % at 20 µM | 2,500 tested, under 10 active;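 further: compounds added after enzyme reaction finished so only phosphate colour detection is probed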
Scp-1 Tm shift: validation of human Scp-1 inhibitors by thermal shift binding; shares compounds with Scp-1 inhibitor; Recombinant SCP1, Sypro Orange thermal shift Tm; 1,500 compounds, 25% hits; thermal shift relative to vanadate control, % at 40 µM;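 active means substances whose mean melting-temperature shift, as a percentage of the reference inhibitor's shift, reaches about 5.3%, limit read from the data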
DNMT1 interf DR: beacon fluorescence artifact, dose response counter-screen. shares compounds with DNMT1 inh. molecular beacon fluorescence, spectral interference counter-screen. IC50, µM. 200 tested, under 10 active. AID 602382; call rule not given here
DNMT1 inh conf: confirmation of human DNMT1 inhibitors. shares compounds with DNMT1 inh. DNMT1 molecular beacon HinP1I cleavage, fluorescence. inhibition, % at 10 µM. 2,300 compounds, 8% hits. AID 602385;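 active means average inhibition of at least 30% in the single-concentration confirmation test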
DNMT1 interf: counter-screen for DNMT1 inhibitors: spectral interference; DNMT1 molecular beacon spectral interference counterscreen, fluorescence 485/520; AID 602387; shares compounds with DNMT1 inh; activation (fluorescence interference), % at 10 µM; 2,300 compounds, 1% hits;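 active means activation of at least 30% at 10 µM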;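 further: DNMT1 catalytic domain with a HinP1I cleavage step and a FAM/dabcyl DNA beacon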
Each line names hits and unclear results; the compound was inactive in the other large screens (follow-up assays come after a bar, where shown). Compounds with a hit are over-represented: about 2.1% of the library has one in this group of screens.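 How the source made its calls, unless noted: active means inhibition of at least 30% at 20 µM; inactive means the rest.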

Cc1noc(/C=C/N(C)C)c1S(=O)(=O)N1CCCC(C(=O)NCc2ccc(Cl)cc2)C1 (stereo not given)	none
O=C(CNC(=O)Cc1ccccc1)NCC(=O)N1CCCCC1	none
O=C(CSc1nc(C2CC2)nc2c1cnn2-c1ccccc1)Nc1c[nH]c(=O)[nH]c1=O	none
COc1cccc(NC(=O)C2(C)CCN2C(=O)C2CCCCC2)c1 (stereo not given)	none (no result: Scp-1 inhibitor, GRK2 inh)
Cc1cc(/C=N/Nc2ccc([N+](=O)[O-])cn2)c(C)n1-c1ccc(C(=O)O)cc1	DNMT1 inh 61, Scp-1 inhibitor 57 | DNMT1 inh conf inactive | DNMT1 interf inactive
CCCCC(=O)Nc1ccc(N2CCCC2)cc1	DNMT1 inh 77 | DNMT1 inh conf inactive | DNMT1 interf inactive
COc1ccc(/C=N/Nc2cc(N(C)C)nc(N(C)C)n2)cc1	DNMT1 inh 51.5 | DNMT1 inh conf inactive | DNMT1 interf inactive
O=C1Nc2cccc3c2N(CCC3)C2=C1CCC2	none (no result: Scp-1 inhibitor, GRK2 inh)
COc1cc(NC(=O)c2ccccc2)c(OC)cc1NC(=O)Cc1cccs1	DNMT1 inh 73, Scp-1 inhibitor 71 | Scp-1 conf 66 | Scp-1 MG ctr inactive | Scp-1 Tm shift 8.0 | DNMT1 inh conf inactive | DNMT1 interf inactive
NC(=S)n1[nH]c(-c2ccc([N+](=O)[O-])cc2)c(N=Nc2ccccc2[N+](=O)[O-])c1=O	DNMT1 inh 85, Scp-1 inhibitor 63 (no result: GRK2 inh) | Scp-1 conf 38 | Scp-1 MG ctr inactive | Scp-1 Tm shift 10 | DNMT1 inh conf inactive | DNMT1 interf inactive
COc1ccc2[nH]c(C(=O)NCc3ccccc3)c(C)c2c1	DNMT1 inh 69.7 | DNMT1 inh conf inactive | DNMT1 interf inactive
CCc1ccc([C@H]2C(C(=O)O)=C[C@@H](CC)N2S(=O)(=O)c2ccc(C)cc2)cc1	DNMT1 inh 74 | DNMT1 inh conf inactive | DNMT1 interf inactive
COc1cccc(CN(C)C(=O)C2CCCN(C(=O)c3ccc(Cl)cc3)C2)c1 (stereo not given)	none (no result: Scp-1 inhibitor, GRK2 inh)
O=C(COC(=O)c1c2c(nc3ccccc13)/C(=C\c1ccco1)CC2)NC1CCCC1	SUMO1-SIM PPI 42, LMPTP block 65, DNMT1 inh 97, Scp-1 inhibitor 91 (no result: GRK2 inh) | Scp-1 conf 61 | Scp-1 MG ctr inactive | Scp-1 Tm shift 15 | DNMT1 inh conf inactive | DNMT1 interf inactive
O=C(/C=C/c1cccc(Cl)c1)OCC(=O)c1ccc[nH]1	none (no result: Scp-1 inhibitor, GRK2 inh)
Cc1cccc(C(=O)OCC(=O)c2ccc(CC(=O)N3CCOCC3)s2)c1C	DNMT1 inh 50, Scp-1 inhibitor 85 | Scp-1 conf 60 | Scp-1 MG ctr inactive | Scp-1 Tm shift inactive | DNMT1 inh conf inactive | DNMT1 interf inactive
CCOC(=O)c1cc(-c2ccc(N3CCOCC3)cc2)nn1-c1ccccc1C(=O)O	SUMO1-SIM PPI 106, LMPTP block 58, DNMT1 inh 94, STEP block 96, Scp-1 inhibitor 80 | Scp-1 conf 64 | Scp-1 MG ctr inactive | Scp-1 Tm shift inactive | DNMT1 interf DR inactive | DNMT1 inh conf 35 | DNMT1 interf inactive
O=C(NCC(=O)N(Cc1cccs1)C(C(=O)NC1CCCC1)c1cccnc1)c1ccco1 (stereo not given)	none
CCC(CO)Oc1cc(NCc2ccccc2)c2ncn(C(C)C)c2c1 (stereo not given)	none
Cc1cc(C=O)c(C)n1-c1ccc(Cl)c(C(=O)O)c1	DNMT1 inh 88, STEP block 66, Scp-1 inhibitor 74 | Scp-1 conf 76 | Scp-1 MG ctr inactive | Scp-1 Tm shift 6.2 | DNMT1 inh conf inactive | DNMT1 interf inactive
COc1ccc(C(C)(O)c2nc(-c3ccccc3OC)cs2)cc1 (stereo not given)	none (no result: Scp-1 inhibitor, GRK2 inh)
COC(=O)c1cc(NC(=O)Cc2cccs2)cc(C(=O)OC)c1	DNMT1 inh 58, Scp-1 inhibitor 76 | Scp-1 conf 65 | Scp-1 MG ctr inactive | Scp-1 Tm shift 6.3 | DNMT1 inh conf inactive | DNMT1 interf inactive
COC(=O)N/N=C\c1c(C)nn(-c2ccccc2)c1Cl	none
COC(=O)[C@@]12C[C@@H](CC(=O)N3CCC(c4ccccc4)CC3)C(=O)N(Cc3cccc4ccccc34)C1=CCC(C)(C)C2	none (no result: DNMT1 inh, STEP block, Scp-1 inhibitor, GRK2 inh)
COc1cccc(C(=O)NCCS(=O)(=O)N2CCN(c3ccccc3)CC2)c1OC	none (no result: Scp-1 inhibitor, GRK2 inh)
COc1ccc(NC(=O)COC(=O)c2c3c(nc4ccccc24)CCCC3)cc1	DNMT1 inh 55 | DNMT1 inh conf inactive | DNMT1 interf inactive
CCc1nc2c(OCC(=O)c3ccc(Cl)cc3Cl)cccn2c1N(C)C(=O)c1cccs1	none (no result: Scp-1 inhibitor, GRK2 inh)
O=C(CSc1ccccn1)Nc1ccc2c(c1)C(=O)c1ccccc1C2=O	DNMT1 inh 87, STEP block 41, Scp-1 inhibitor 108 | Scp-1 conf 69 | Scp-1 MG ctr inactive | Scp-1 Tm shift 7.8 | DNMT1 inh conf inactive | DNMT1 interf inactive
O=C(O)C1CSC(c2ccco2)N1 (stereo not given)	LMPTP block 58, DNMT1 inh 97, Scp-1 inhibitor 67 | DNMT1 inh conf inactive | DNMT1 interf inactive
O=C(CCN1C(=O)/C(=C/c2ccc(F)cc2)SC1=S)NC1C=CS(=O)(=O)C1 (stereo not given)	none
